This is a sample that favours compounds with a hit; in the whole collection about 3.3% have one here.
Jurkat tox 60K: cytotoxic compounds reducing Jurkat cell viability | 1.2% of 56,000 active | Jurkat E6.1 viability, ATP luminescence, 48 h | AID 463 | inhibition, % at 4 µM;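 active = inhibition above the mean inhibition of all tested compounds plus 3 SD, cut at about 28% in these data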
HTR1A agonist: 5-HT1a (human) receptor agonism; CHO 5-HT1a Ga15 NFAT-bla reporter, FRET ratio; 0% basal, 100% maximal reference agonist; activation, % at 10 µM; 0.56% of 65,000 active; AID 567;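 active = activation above the screen-wide mean activation plus 3 SD, cut at about 19% in these data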;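 also: 0% = DMSO wells and 100% = 5-CT at EC100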
HTR1E agonist: agonists of human 5-HT1E serotonin receptor. P28566. CHO 5-HT1E Ga15 NFAT-bla reporter, FRET; 0% DMSO wells, 100% control agonist wells. activation, % at 6 µM. 0.69% of 65,000 active. AID 574;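 active = activation above a set limit, the screen-wide mean activation plus 3 SD, cut at about 8.5% in these data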;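 also: 100% = positive control agonist at 1 µM giving full maximal response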
Target sequence (P28566 whole entry, looked up): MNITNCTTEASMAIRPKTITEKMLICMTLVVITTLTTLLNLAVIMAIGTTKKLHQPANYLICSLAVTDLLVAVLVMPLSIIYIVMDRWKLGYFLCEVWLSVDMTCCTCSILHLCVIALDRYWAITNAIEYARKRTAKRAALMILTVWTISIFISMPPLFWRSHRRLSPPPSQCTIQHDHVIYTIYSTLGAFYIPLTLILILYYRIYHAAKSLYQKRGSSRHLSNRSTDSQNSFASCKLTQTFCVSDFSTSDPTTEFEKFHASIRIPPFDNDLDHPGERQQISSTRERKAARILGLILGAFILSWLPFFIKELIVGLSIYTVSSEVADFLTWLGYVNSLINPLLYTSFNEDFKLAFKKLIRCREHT
HEK293 NFkB inh: inhibitors of the PMA/ionomycin-induced NF-kB reporter in HEK293 cells | 0.21% of 62,000 active | inhibition, % at 3 µM | HEK-293 NF-kB luciferase reporter, luminescence | AID 465;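 active = inhibition above the mean of all tested compounds plus 3 SD, cut at about 40% in these data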;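 also: 0% = stimulated DMSO wells and 100% = 10 µM reference inhibitor 5653914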
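Material: HEK-293 cells with stable firefly luciferase reporter driven by four HIV NF-kB elements / Also added: PMA plus ionomycin mix as NF-kB-activating stimulus / Compound dosing: 3 µM once, 0.30% DMSO / Times: 1 h pretreatment, 16 h stimulation, 37 °C / Signal: luminescence / Evaluation: per-plate % inhibition versus controls / Benchmarks: DMSO and 10 µM reference inhibitor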
HTR1E antagonist: blocks the human 5-HT1E serotonin receptor. P28566. CHO 5-HT1E Ga15 NFAT-bla reporter, FRET, antagonist. inhibition, % at 6 µM. 0.99% of 65,000 active. AID 571;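 active = inhibition above a set limit, the mean inhibition across every tested compound plus 3 SD, cut at about 29% in these data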;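 also: signal is the 460 over 535 nm emission ratio of beta-lactamase substrate; 0% = agonist plus DMSO wells and 100% = wells without agonist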
5HT1a antag: blocks the human serotonin 5-HT1a receptor. 0.68% of 62,000 active. inhibition, % at 10 µM. CHO 5-HT1a Ga15 NFAT-bla reporter, antagonist mode. AID 612;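 active = inhibition above the mean of all tested compounds plus 3 SD, cut at about 43% in these data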;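 also: receptor stimulated by 5-CT agonist at 100 nM near EC80; beta-lactamase reporter measured by ratiometric fluorescence of a cleavable substrate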
* hit, by the source's call; · = no result given.

SMILES	Jurkat tox 60K	HTR1A agonist	HTR1E agonist	HEK293 NFkB inh	HTR1E antagonist	5HT1a antag
COc1ccccc1-c1cc(C(=O)Nc2cccnc2)no1	72*	-3	0	23	12	16
O=c1c2ccccc2nc(N2CCN(c3ccccc3)CC2)n1Cc1ccccc1	-2	0	1	10	-12	47*
CCOc1cccc(-c2nnc3n2N=C(c2cc(OC)ccc2OC)CS3)c1	·	1	0	30	61*	31
Cc1ccc(C)c(/C(O)=C2\C(=O)C(=O)N(CCCN(C)C)C2c2cccnc2)c1 (centres undefined)	·	0	1	14	-11	-7
CCn1c(SCC(=O)Nc2nccs2)nnc1-c1ccccc1	-1	-1	0	14	4	-5
CCOc1ccccc1C(=O)Nc1nnc(C(C)C)s1	-1	-1	0	12	33*	9
CCOC(=O)Cc1csc(NC(=O)CCN2C(=O)c3ccccc3C2=O)n1	6	0	0	14	15	0
CCOC(=O)c1[nH]c2c(c1C)C(=O)CC(c1ccc(OCC)c(OC)c1)C2 (centres undefined)	·	1	1	16	-5	-1
CCOC(=O)c1ccc(NC(=O)Nc2ccc3c4c(cccc24)C(=O)N3CC)cc1	10	-3	0	14	30*	1
CC1CCN(c2oc(-c3ccccc3Cl)nc2C#N)CC1	·	1	0	·	37*	·
CCOC(=O)c1sc(Nc2nc3c(OC)cccc3s2)nc1C	2	28*	13*	-4	-6	-20
CCOc1ccc2nc(-c3ccccc3)[nH]c2c1	76*	1	-1	-32	11	20
Cc1nc2sc3c(c2c2nc(-c4ccco4)nn12)CC(C)(C)OC3	8	0	1	22	3	1
Cc1ccc(-n2c(SCc3cn4ccsc4n3)nc3ccccc3c2=O)cc1	8	3	0	16	43*	17
O=C(CN1CCC(c2nc3ccccc3s2)CC1)NCc1cccs1	28*	0	-1	10	-4	-12
O=C(O)CCCNS(=O)(=O)c1cccs1	13	20*	-1	12	11	7
CCC(C)NC(=O)Cn1c(=O)n(CCCCC(=O)NCc2ccco2)c(=O)c2ccccc21 (centres undefined)	·	-1	1	13	-2	14
COc1cc(NC(=O)CSCc2cnn(-c3ccccc3)c2-n2cccc2)cc(OC)c1	-2	-1	-1	7	0	10
CCCCNc1cc(C)nc(NCc2ccccc2)n1	34*	-2	1	15	-5	40
CCN(CC)c1nc2cc(OC)ccc2cc1C#N	1	3	1	6	11	-11
O=C(CCCNS(=O)(=O)c1cccs1)N1CCN(c2cccc(Cl)c2)CC1	·	2	-1	10	1	-3
CCCCn1c(=O)[nH]c(=O)c2c1nc(-c1ccncc1)n2CCOC	-3	270*	0	5	-6	-2
Cc1ccccc1N1CCN(Cc2cccc(C(=O)O)c2)CC1	-2	0	22*	8	4	8
COC(=O)c1[nH]c2ccc(C)cc2c1NC(=O)CN1CCN(Cc2ccccc2)CC1	6	1	1	15	1	-5
Cc1[nH]nc2c1C(C1CC=CCC1)C(C#N)=C(N)O2 (centres undefined)	8	-5	0	7	5	13
SMILES	Jurkat tox 60K	HTR1A agonist	HTR1E agonist	HEK293 NFkB inh	HTR1E antagonist	5HT1a antag
CN(C)c1ccc(-c2nn3c(-c4ccc(Cl)cc4Cl)nnc3s2)cc1	7	0	-1	6	37*	17
CCOC(=O)N1CCN(c2nc3ccccc3nc2C(C#N)C(=O)NCCc2ccccc2)CC1 (centres undefined)	-8	-4	1	8	7	6
CCCc1ccc(Oc2c(-c3ccc(O)c(C)c3O)n[nH]c2C)cc1	13	-3	-1	3	0	56*
CCN(CC)c1nc2n(c(=O)n1)CCN2CC	-10	0	0	0	-6	-5
CCCCCCC(=O)N(O)C1CC(=O)N(Cc2ccccc2)C1=O (centres undefined)	-5	-7	-1	-4	30*	30
Cc1cc(NC(=O)C2CCC2)n(-c2ccccn2)n1	·	2	2	6	36*	2
CCOC(=O)N1CCC(Nc2c(NCCCN(CC)c3cccc(C)c3)c(=O)c2=O)CC1	5	-2	22*	4	-8	-16

Source: PubChem (The Scripps Research Institute Molecular Screening Center)
